Here are results for 21 compounds from ChEMBL document CHEMBL1165850, “Synthesis, biological evaluation and molecular docking of novel series of spiro [(2H,3H) quinazoline-2,1'- cyclohexan]-4(1H)-one derivatives as anti-inflammatory and analgesic agents” (Eur J Med Chem, 2010).

The test system of data set [1] is Rattus norvegicus. The data set is described as follows: Antiinflammatory activity in rat assessed as reduction in carrageenan-induced paw edema at 9 mg/kg, ip administered 1 hr before carrageenan challenge measured after 2 hrs. Type of data set: functional. More on the design: unit not given here. As to conditions: route intraperitoneal. The essentials: (§1)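 Adult rats of either sex (150–200 g), randomly grouped. Compounds were dissolved in DMSO and given i.p. at 9 mg/kg; indomethacin was given at 10 mg/kg; controls received DMSO i.p. Dosing was 1 h before 100 ul of 1% carrageenan in saline injected subplantar into the right hind paw. Paw volume was measured by planimeter before and at 1, 2, 3 and 4 h. Values are mean ± S.E., analysed by one-way ANOVA with LSD.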
For orientation: Carrageenan injected into the paw causes an acute inflammation.

Data set [2] relates to Mus musculus. The data set is described as follows: Analgesic activity in mouse assessed as reaction time administered 1 hr before test measured after 2 hrs by hot plate test. The data set is classed as functional. The essentials:
(§2)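 Hot-plate test in adult mice (20–25 g), plate at 52 °C (±0.1 °C). Vehicle, compounds or tramadol (20 mg/Kg b wt) were given 60 min before testing. Latency to lick a hind paw or jump was recorded before dosing and at 1 and 2 h after. Values are mean ± S.E. of six animals per group, with Dunnett's test against control.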

Data set [3] has as its system Mus musculus. The data set is described as follows: Analgesic activity in mouse assessed as reaction time administered 1 hr before test measured after 1 hr by hot plate test. The data set is classed as functional. The essentials:
as §2

Data set [4] has as its system Rattus norvegicus. The data set is described as follows: Antiinflammatory activity in rat assessed as reduction in carrageenan-induced paw edema at 9 mg/kg, ip administered 1 hr before carrageenan challenge measured after 3 hrs. Type of data set: functional. More on the design: unit not given here. Conditions: route intraperitoneal. The essentials:
as §1

In data set [5] the test system is Rattus norvegicus. The data set is described as follows: Antiinflammatory activity in rat assessed as reduction in carrageenan-induced paw edema at 9 mg/kg, ip administered 1 hr before carrageenan challenge measured after 1 hr. More on the design: unit not given here. Type of data set: functional. As to conditions: route intraperitoneal. The essentials:
as §1

In data set [6] the test system is Rattus norvegicus. The data set is described as follows: Gastrointestinal toxicity in Wistar rat assessed as ulcerogenic effect at 9 mg/kg, po after 7 hrs. Type of data set: organism-based. More on the design: dose 9 mg/kg, route oral. As to conditions: in vivo. The method in brief: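 Male Wistar rats, 150–175 g, groups of 5, fasted 48 h, then given 9 mg/kg orally as an aqueous suspension (10 mL/kg). Killed 7 h later. Stomachs were opened along the greater curvature and inspected for irritation, scored as number of ulcers, ulcer severity and number of rats with ulcers per 5. Ethanol control, indomethacin reference. Reported as mean ± S.E.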

Data set [7] relates to Mus musculus. Briefly: Analgesic activity in mouse assessed as reaction time at 20 mg/kg administered 1 hr before test measured after 2 hrs by hot plate test. Type of data set: functional. The essentials: as §2
The subject of data set [8] is Mus musculus. Briefly: Analgesic activity in mouse assessed as reaction time at 20 mg/kg administered 1 hr before test measured after 1 hr by hot plate test. The data set is classed as functional. The essentials: as §2

Molecules are shown by their SMILES.

As to `CN(C)c1ccc(C2CC(c3ccc(N4C(=O)c5ccccc5NC45CCCCC5)cc3)=NN2c2ccccc2)cc1` (centres undefined), the figures for the Activity in the data set with Rattus norvegicus [1], in the data set with Rattus norvegicus [4] and with Rattus norvegicus [5] were 65.4, 66.4 and 57.9, respectively. Moreover, the Time with Mus musculus [2] stood at 20.5 s; in the data set with Mus musculus [3], 15 s. Moreover, the UI with Rattus norvegicus [6] is 10.4.
For `O=C1c2ccccc2NC2(CCCCC2)N1c1ccc(C2=NN(c3ccccc3)C(c3ccco3)C2)cc1` (centres undefined), the Activity in the data set on Rattus norvegicus [1] amounted to 79.1; in the data set on Rattus norvegicus [4] it was 82.5; with Rattus norvegicus [5], 52.2. Moreover, the Time in the data set with Mus musculus [2] was 10.9 s; in the data set on Mus musculus [3] it was 9.2 s.
On to `CCOC(=O)c1ccc(N2C(=O)c3ccccc3NC23CCCCC3)cc1`, for which the results for the Activity with Rattus norvegicus [1], in the data set with Rattus norvegicus [4] and with Rattus norvegicus [5] were 59.6, 67.8 and 44.2, respectively. Moreover, the Time with Mus musculus [2] turned out to be 14.6 s; in the data set with Mus musculus [3], 12 s.
For the compound `COc1ccc(/C=N/NC(=O)c2ccc(N3C(=O)c4ccccc4NC34CCCCC4)cc2)cc1`, the values for the Activity in the data set with Rattus norvegicus [1], with Rattus norvegicus [4] and in the data set with Rattus norvegicus [5] were 88, 88.7 and 72.4, respectively. Besides, the values for the Time with Mus musculus [2] and with Mus musculus [3] were 16.9 s and 13.3 s, respectively.
On to `O=C(NN1C(=O)CN(C2CCCCC2)C1=S)c1ccc(N2C(=O)c3ccccc3NC23CCCCC3)cc1`, for which the figures for the Activity with Rattus norvegicus [1], in the data set on Rattus norvegicus [4] and in the data set with Rattus norvegicus [5] were 66.7, 77.2 and 54.9, respectively. The Time came out at 13 s with Mus musculus [2] and 8.9 s with Mus musculus [3].
For the compound `NNC(=O)c1ccc(N2C(=O)c3ccccc3NC23CCCCC3)cc1`, the Activity in the data set on Rattus norvegicus [1] was found to be 85.7; in the data set on Rattus norvegicus [4], 82.1; with Rattus norvegicus [5] it was 57.5. The Time turned out to be 17 s in the data set with Mus musculus [2] and 9.4 s in the data set with Mus musculus [3].
For `NS(=O)(=O)c1ccc(N2C(=O)c3ccccc3NC23CCCCC3)cc1`, the Activity is 78.9 with Rattus norvegicus [1], 87.7 with Rattus norvegicus [4] and 57.7 with Rattus norvegicus [5]. Besides, the Time in the data set on Mus musculus [2] is 17.5 s; in the data set on Mus musculus [3], 9.5 s.
With `O=C1c2ccccc2NC2(CCCCC2)N1c1ccc(S(=O)(=O)Nc2ncccn2)cc1`, the Activity in the data set with Rattus norvegicus [1] stood at 74.1; with Rattus norvegicus [4] it was 80.1; in the data set with Rattus norvegicus [5], 60.4. The values for the Time in the data set on Mus musculus [2] and in the data set with Mus musculus [3] were 21.6 s and 19.8 s, respectively. Further, the UI in the data set on Rattus norvegicus [6] was found to be 0.6.
In the case of `CCC(=S)NS(=O)(=O)c1ccc(N2C(=O)c3ccccc3NC23CCCCC3)cc1`, the Activity in the data set with Rattus norvegicus [1] worked out at 83.4; in the data set with Rattus norvegicus [4], 88.6; with Rattus norvegicus [5], 67.5. In addition, the results for the Time in the data set on Mus musculus [2] and in the data set with Mus musculus [3] were 19.1 s and 11 s, respectively.
Regarding `N#Cc1c(-c2ccc(F)cc2)cc(-c2ccc(N3C(=O)c4ccccc4NC34CCCCC4)cc2)[nH]c1=O`, the values for the Activity in the data set on Rattus norvegicus [1], in the data set on Rattus norvegicus [4] and in the data set with Rattus norvegicus [5] were 74.6, 88 and 85.4, respectively. In addition, the values for the Time in the data set on Mus musculus [2] and with Mus musculus [3] were 13.5 s and 11.8 s, respectively.
Take `N#Cc1c(-c2ccccc2O)cc(-c2ccc(N3C(=O)c4ccccc4NC34CCCCC4)cc2)[nH]c1=O`: the figures for the Activity in the data set with Rattus norvegicus [1], in the data set on Rattus norvegicus [4] and in the data set with Rattus norvegicus [5] were 71.8, 76.4 and 49.4, respectively. Besides, the Time in the data set on Mus musculus [2] amounted to 19.4 s; in the data set on Mus musculus [3] it was 24.9 s. Besides, in the data set on Rattus norvegicus [6], the UI stood at 0.
In the case of `O=C(NN1C(=O)CSC1c1cccs1)c1ccc(N2C(=O)c3ccccc3NC23CCCCC3)cc1` (centres undefined), the Activity in the data set on Rattus norvegicus [1] is listed as 65.1; in the data set with Rattus norvegicus [4] it was 55.9; in the data set on Rattus norvegicus [5], 56.2. Besides, the Time with Mus musculus [2] is 18.4 s; with Mus musculus [3] it was 21 s. Further, the UI with Rattus norvegicus [6] came out at 0.4.
With `O=C(NNC(=S)NC1CCCCC1)c1ccc(N2C(=O)c3ccccc3NC23CCCCC3)cc1`, the Activity was determined as 82.1 in the data set on Rattus norvegicus [1], 83.9 in the data set on Rattus norvegicus [4] and 65.1 in the data set with Rattus norvegicus [5]. Further, the Time was 17.2 s in the data set with Mus musculus [2] and 9.3 s in the data set on Mus musculus [3].
In the case of `N#Cc1c(-c2ccccc2O)cc(-c2ccc(N3C(=O)c4ccccc4NC34CCCCC4)cc2)[nH]c1=N`, the Activity is 66.6 with Rattus norvegicus [1], 68.6 in the data set on Rattus norvegicus [4] and 61 with Rattus norvegicus [5]. The Time turned out to be 18.4 s with Mus musculus [2] and 14.6 s in the data set on Mus musculus [3]. Also, the UI in the data set on Rattus norvegicus [6] is on record as 2.
For the compound `O=C(/C=C/c1ccco1)c1ccc(N2C(=O)c3ccccc3NC23CCCCC3)cc1`, the Activity with Rattus norvegicus [1] came to 93.8; with Rattus norvegicus [4], 94.8; in the data set with Rattus norvegicus [5] it was 60.4. Besides, the Time in the data set on Mus musculus [2] is listed as 17.1 s; in the data set with Mus musculus [3], 9.6 s.
In the case of `O=C(NN1C(=O)CC(=O)N(C2CCCCC2)C1=S)c1ccc(N2C(=O)c3ccccc3NC23CCCCC3)cc1`, the results for the Activity with Rattus norvegicus [1], with Rattus norvegicus [4] and with Rattus norvegicus [5] were 79.3, 85.1 and 61.7, respectively. Further, the Time with Mus musculus [2] turned out to be 17.1 s; with Mus musculus [3], 9.4 s.
For the compound `CC(=O)N1N=C(c2ccc(N3C(=O)c4ccccc4NC34CCCCC4)cc2)CC1c1ccco1` (centres undefined), the Activity was determined as 88.7 with Rattus norvegicus [1], 83.5 with Rattus norvegicus [4] and 49.9 in the data set with Rattus norvegicus [5]. Further, the Time in the data set on Mus musculus [2] came out at 17 s; in the data set on Mus musculus [3], 9.5 s.
As for `N#Cc1c(-c2ccc(F)cc2)cc(-c2ccc(N3C(=O)c4ccccc4NC34CCCCC4)cc2)[nH]c1=N`, the values for the Activity in the data set with Rattus norvegicus [1], with Rattus norvegicus [4] and in the data set on Rattus norvegicus [5] were 78.2, 81.3 and 66.4, respectively. Besides, the Time stood at 17.8 s in the data set on Mus musculus [2] and 24.1 s in the data set on Mus musculus [3]. Further, the UI in the data set with Rattus norvegicus [6] stood at 3.2.
As for `CC(=O)c1ccc(N2C(=O)c3ccccc3NC23CCCCC3)cc1`, the Activity with Rattus norvegicus [1] came to 80.9; in the data set with Rattus norvegicus [4], 81.5; in the data set on Rattus norvegicus [5], 54.6. For the same compound, the Time was 17 s with Mus musculus [2] and 9.1 s in the data set with Mus musculus [3].
`COc1ccc2c(c1)c(CC(=O)O)c(C)n2C(=O)c1ccc(Cl)cc1` [INDOMETHACIN]: the UI in the data set with Rattus norvegicus [6] was 9.8.
Turning to `COc1cccc(C2(O)CCCCC2CN(C)C)c1` (centres undefined) [TRAMADOL], the Time is 18.2 s with Mus musculus [7] and 17.6 s in the data set on Mus musculus [8].
